TCR-CD3 inh = inhibitors of human TCR-CD3 interaction, primary screen, biochemical, fluorescence, TAMRA-labeled TCR probe. AID 651800, 2012. inhibition, % at 9.4 µM. actives 0.37% (n = 360,000); in the data active = inhibition above about 19%;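 also: recombinant mutant TCR 2C K166C tagged with TAMRA read by polarization; 0% = receptor in buffer alone and 100% = receptor with positive control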
HTRA1 inh = HTRA1 serine protease inhibitors, primary screen, biochemical, fluorescence polarization, HTS. recombinant HTRA1, FP-rhodamine activity-based probe. AID 504803, 2011. actives 0.5% (n = 340,000). Q92743. inhibition, % at 5.96 µM; in the data active = inhibition above about 36%;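 also: 0% = enzyme with DMSO and 100% = wells lacking enzyme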
ABHD4 inh = ABHD4 inhibitors, primary screen, biochemical, fluorescence polarization, mouse. (Lyso)-N-acylphosphatidylethanolamine lipase (Mus musculus), Q8VD66. inhibition, % at 8.92 µM. purified mABHD4, FP-Rh probe fluorescence polarization. AID 720543, 2013. actives 0.54% (n = 370,000);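 active = inhibition exceeding the mean over every tested compound plus 3 SD, cut at about 30% in these data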;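 also: 0% = plate median of compound wells and 100% = S159A mutant with DMSO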
Target sequence (Q8VD66 whole entry, looked up): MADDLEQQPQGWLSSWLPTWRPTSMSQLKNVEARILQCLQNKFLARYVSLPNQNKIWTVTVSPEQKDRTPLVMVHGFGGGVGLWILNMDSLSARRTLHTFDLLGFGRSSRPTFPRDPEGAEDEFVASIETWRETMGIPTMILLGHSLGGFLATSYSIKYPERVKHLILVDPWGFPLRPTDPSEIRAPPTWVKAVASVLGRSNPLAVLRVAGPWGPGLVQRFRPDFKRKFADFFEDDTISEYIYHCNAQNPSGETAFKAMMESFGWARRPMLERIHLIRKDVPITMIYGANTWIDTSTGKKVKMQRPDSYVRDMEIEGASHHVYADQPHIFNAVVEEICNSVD
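Assay system: mABHD4 protein; medium: HEPES pH 7.0, NaCl, Pluronic buffer; dosing: 8.92 µM, single dose; schedule: 45 min + 60 min at 25 °C; signal: FP readout, ex 525 nm / em 598 nm; read-out: normalized percent inhibition of probe labeling; repeats: single replicate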
Tn7 DDE FP = inhibitors of Tn7 peptide binding to fibrin DD(E), primary screen, biochemical, fluorescence polarization, human fibrin, Tn7 probe; Fibrinogen beta chain (Homo sapiens), P02675; FP displacement of FITC-Tn7 peptide from fibrin DD(E); 0% = median of compound wells per plate; inhibition, % at 8.3 µM; actives 0.13% (n = 370,000);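 active = inhibition above the mean of compounds falling within the control limits plus 3 SD of them, cut at about 14% in these data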;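 also: 0% = plate median of compound wells and 100% = 10 µM Aha-Tn7 peptide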
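Assay system: human fibrin DD(E) protein / Input: 2 µM fibrin DD(E) / Benchmarks: high control of 10 µM Aha-Tn7 peptide / Measured by: fluorescence polarization of the labelled Tn7 tracer / Medium: Tris buffer with calcium and detergent, pH 7.8 / Timing: 10 min compound pre-incubation, 3 h probe incubation at room temperature / Repeats: one replicate per compound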
Tn6 DDE FP = inhibitors of Tn6 peptide binding to fibrin DD(E), primary screen, biochemical, fluorescence polarization, human fibrin, Tn6 probe; inhibition, % at 8.3 µM; actives 0.21% (n = 370,000); Fibrin DD(E) TRITC-Tn6 fluorescence polarization displacement; Fibrinogen beta chain (Homo sapiens), P02675; AID 720509, 2013;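 active = inhibition above a per-campaign cutoff: mean of compounds within control limits plus 3 SD, cut at about 15% in these data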;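 also: 0% = median of all compound wells on the plate and 100% = blocking peptide control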
mABHD4 conf = ABHD4 inhibitors, retest, confirmation, biochemical, fluorescence polarization, mouse. purified mABHD4, FP-Rh probe fluorescence polarization. AID 720658, 2013. inhibition, % at 8.92 µM. actives 55% (n = 1,800). shares compounds with ABHD4 inh;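 active = mean inhibition across replicates above the hit cutoff set in the primary screen, cut at about 30% in these data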;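 also: 0% = wild-type ABHD4 with DMSO and 100% = catalytically dead S159A mutant with DMSO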
The depositor's hits bear a star; . = not tested or not shown. The list is not random: actives were taken first. Their share in the collection is about 1.3%.

SMILES	TCR-CD3 inh	HTRA1 inh	ABHD4 inh	Tn7 DDE FP	Tn6 DDE FP	mABHD4 conf
O=C1NN(c2ccc(Cl)c(Cl)c2)C(=O)/C1=C/c1ccc(-c2ccccc2C(=O)O)o1	-4	2	31*	7	-1	65*
C[C@H]1CN([C@@H](C)CO)C(=O)c2cccc(NC(=O)Nc3ccc(C(F)(F)F)cc3)c2O[C@@H]1CN(C)Cc1ccc(Cl)c(Cl)c1	11	-80	-54	-5	-3	.
O=C(NCCc1ccc(Cl)cc1)c1ccc2c(=O)[nH]c3c(C(=O)NCC4CCCO4)sc(=S)n3c2c1 (stereo unspecified)	1	.	36*	0	0	33*
Cn1c(CNc2ccc(O)cc2)nc2ccccc21	10	5	58*	6	8	0
O=C1C=C(Nc2ccccc2O)c2ccccc2C1=O	3	26	48*	8	10	-5
O=C(CC1C(=O)NCCN1Cc1ccc(-c2ccccc2)cc1)NCC1CC1 (stereo unspecified)	4	-9	-1	0	-3	.
Cc1ccc(CNS(=O)(=O)c2cc3c(cc2C)N(C)CCO3)cc1	3	-4	9	2	3	.
COc1ccc(CN(C)CC(=O)Nc2ccccc2C(=O)NC2CC2)cc1	-2	-7	0	5	1	.
O=c1c2cc3c(=O)n(-c4ccccc4O)c(=O)c3cc2c(=O)n1-c1ccccc1O	6	20	30*	1	3	2
O=C(O)c1ccc(N/N=C/c2ccc(-c3ccc(Br)cc3)o2)cc1	4	16	42*	-7	4	84*
O=C(CSC1=NNC(c2ccccn2)S1)Nc1cccc(Cl)c1 (stereo unspecified)	-12	.	36*	-3	3	-9
CC1OC(Nc2ccc(N=Nc3ccccc3)cc2)C(O)C(O)C1O (stereo unspecified)	3	6	6	7	3	.
CN(C)CCCNCCCNC(=O)c1ccco1	12	-2	-1	3	0	.
CCOC(=O)C1=C(SCC)c2cc3c(n2C1=O)CCCC3	-3	35	36*	2	0	75*
Cc1ccc2c(c1)c1ncnc(N3CCOCC3)c1n2C	6	7	0	-6	-4	.
CCC(C)NC(=O)CN(C)S(=O)(=O)c1ccc2c(c1)c(=O)n(C)c(=O)n2C (stereo unspecified)	-6	3	-1	-2	-4	.
COc1cc(O)cc2cc3c(c(O)c12)C(=O)CC(C)(O)O3 (stereo unspecified)	13	11	38*	6	-2	11
CCOc1ccc(NC2=CC(=O)C(=O)c3ccccc32)cc1	10	25	32*	2	0	27
CNC(=O)c1ccc(NC(=O)c2cc(S(=O)(=O)N3CCOCC3)ccc2N2CCCC2)cc1	0	4	-7	-4	-11	.
Cc1ccc(CN2CCN(/N=C/c3ccc(O)c(O)c3)CC2)cc1	6	32	31*	-2	-1	54*
CCc1ccc(O)c(CNCCNCc2cc(CC)ccc2O)c1	-1	25	20	4	2	.
O=C1S/C(=C\c2ccc(O)c([N+](=O)[O-])c2)C(=O)N1Cc1cccc([N+](=O)[O-])c1	3	.	15	-8	-7	.
O=C(CNC(=O)Cc1ccccc1)N=Nc1c(O)[nH]c2ccccc12	17	3	7	11	0	.
CC1=C(C(=O)N(C(C)C)C(C)C)CC(CC(=O)NCc2cccc3ccccc23)C(=O)N1CCC1=CCCCC1 (stereo unspecified)	-7	.	5	0	-8	.
CC/C(C)=N/Nc1nc2c(c(=O)[nH]c(=O)n2C)n1Cc1ccccc1	9	11	34*	-3	3	18
O=C(O)c1cc(Cl)c2c(c1)[C@@H]1C=CC[C@@H]1[C@H](c1ccc(S(=O)(=O)N3CCOCC3)cc1)N2	.	23	.	.	.	.
Nc1ccc2ccc(O)cc2c1	4	7	40*	-4	-16	33*
NNc1nc2ccc(Cl)cc2s1	1	19	-2	11	-3	.
C/C(CC(=O)Nc1ccc(Cl)c(C(F)(F)F)c1)=N\NC(=O)c1cc2ccccc2cc1O	-4	22	14	-6	-2	.

Screens deposited in PubChem BioAssay by The Scripps Research Institute Molecular Screening Center.
